The data set can be described thus: Toxicity liver stage against HepG2, at 10uM. In kind it is cell-based. More on the design: test concentration 10 uM, cell line HepG2-A16-CD81EGFP. To be noted: human, HepG2-A16-CD81EGFP cells; read-out: INHIBITION
In a few lines: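 Uninfected HepG2-A16-CD81EGFP cells, 3 × 10^3 per well, 1536-well, plated on prespotted compound at 10 μM final, parasite-free screening media added to match infected plates; puromycin 10 μM positive, DMSO 0.5% negative; run in parallel with 48 h PbLuc assay at 37 °C, 5% CO2; viability by CellTiter-Glo luminescence, normalized to controls.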
Take `CCc1nc2n(n1)CC(NCc1nc3ccccc3o1)CC2` (stereo not given): the cytotoxicity at 10 µM was determined as 12.4%.
The same measure for `Cc1nc(-c2ccoc2)n(CC(=O)NCC(C)C)c1C`: -1.49%.
The value for `O=C(CNCC1(O)CCCN(Cc2cccc(F)c2F)C1=O)NC1CC1` (stereo not given) was -4.02%; that for `COCCN1C[C@@H]2CC[C@H]1CN(C(=O)CCc1c(C)nn(C)c1C)C2` was -8.6%.
Turning to `CCn1cc2c(n1)C(COCC1CC1)CN(C(=O)c1ccco1)C2` (stereo not given), the cytotoxicity at 10 µM worked out at 17.6%.
The value for `Cc1cc(C)nc(N2CCc3ccc(OC(F)F)cc3C2)n1` was 2.68%; that for `Cn1cc(NC(=O)NCc2ccsc2)ccc1=O` was -10.2%; that for `CCn1cnnc1CNC(=O)N1CCN(c2ccccc2OC)CC1` was -6.02%.
In the case of `Cc1ncsc1COC(=O)c1cccc2c1OCCO2`, the cytotoxicity at 10 µM turned out to be 1.37%.
The same measure for `COCC(=O)N1CCC2(CC1)COCCN2Cc1ccc(F)cc1`: -73.4%.
The value for `CSc1nc2ccsc2c(=O)n1CC(=O)N1CCCCC1C` (stereo not given) was 7.08%; that for `Cc1cccc(N2CCN(c3ccn4c(=O)[nH]nc4n3)CC2)c1C` was 36%; that for `C1CN(Cc2noc(C3CC3)n2)CCN(Cc2nnc(C3CC3)o2)C1` was -10.9%.
The value for `Cn1cc(C2CCCN2C(=O)CCCc2nc3ccccc3[nH]2)cn1` (stereo not given) was 2.35%; that for `CCCNC(=O)c1cc(-c2cnc(N3CCCC3)nc2)cn1C` was -54.6%; that for `COc1ccc(CC(=O)Nc2ccc3ncn(C(C)C)c(=O)c3c2)cc1` was 3.97%.
In the case of `Cc1nc2n(n1)CC(NCc1nc(-c3ccccn3)no1)CC2` (stereo not given), the cytotoxicity at 10 µM was -12.4%.
The same measure for `O=C1COc2cc(S(=O)(=O)NCCC3=CCCCC3)c(Br)cc2N1`: 15.7%; for `NC(=O)C1CCN(C(=O)c2ccccc2OCc2ccccc2Cl)CC1`: -9.4%; for `CNC(=O)Cc1noc(-c2cc3c(s2)CCCCCC3)n1`: 3.76%.
The same measure for `COc1ccccc1CCNC(=O)CN1CCCC1c1noc(C)n1` (stereo not given): -3.81%.
In the case of `Oc1nc(C2CC2)nc2c1nnn2C1CCN(Cc2ccoc2)CC1`, the cytotoxicity at 10 µM stood at 6.01%.
The same measure for `CNC(=O)[C@H]1C[C@@H]2CN(Cc3cccnc3OC)C[C@@H]2N1C(C)=O`: 1.2%.
The value for `CC(NC(=O)Cn1cccn1)c1ccc2c(c1)OCCCO2` (stereo not given) was -2.55%; that for `CN(CCCO)Cc1cc(Cl)ccc1OCC(O)CN1CCCCCC1` (stereo not given) was 2.71%.
The value for `Cc1ccccc1C1CCN(C(=O)CCNC(=O)C(C)(C)C)C1` (stereo not given) was -5.47%.
Turning to `OC1CCN([C@@H]2CCN(c3nc(-c4ccccc4)no3)C[C@H]2O)CC1`, the cytotoxicity at 10 µM was -9.88%.
The value for `CC(C)CN1CCN(C(=O)c2ccn(C)c(=O)c2)CC1` was -17.2%; that for `CS(=O)(=O)NCc1cn2c(n1)CN(Cc1ccoc1)CC2` was 7.92%; that for `O=C(Cc1ccsc1)N1CCC(c2ccncc2)CC1` was 8.89%.
The same measure for `COc1cccc(CN2C[C@@H]3CC[C@@](O)(c4ccccn4)[C@@H]3C2)c1OC`: -9.94%; for `CN(Cc1ccc(Cl)s1)C(=O)NCCN1CCCCCC1=O`: -0.509%; for `CCN(CCn1cccn1)C(=O)CN1C(=O)OC[C@@H]1c1ccccc1`: -12.1%.
Take `Cc1ccc(N2CCc3sc(C(=O)N4CCOCC4)cc32)nn1`: the cytotoxicity at 10 µM is -0.142%.
The same measure for `Cc1cc(C)n(CCN2CCN(C(=O)c3ccc(Br)o3)CC2)n1`: -8.46%; for `O=C(c1ccc(-c2cccc3c2CCNC3)o1)N1CCCC1`: 3.34%.
The value for `O=C(O)CCc1cccc(C2CCCN2Cc2cccc(Cl)c2)n1` (stereo not given) was -22.6%.
`Cc1cccc(-c2ncc(CNC(C)CO)cn2)c1` (stereo not given): the cytotoxicity at 10 µM was determined as 2.16%.
The same measure for `CC(=O)N1C[C@H]2CNC[C@@]2(C(=O)NCCOc2ccccc2F)C1`: 2.8%.
Consider `NC(=O)C1CCCN(C(=O)c2cccc(OCc3cscn3)c2)C1` (stereo not given), for which the cytotoxicity at 10 µM is -7.98%.
The value for `CCn1ncc2c1C(COC)CN(Cc1nccs1)C2` (stereo not given) was 9.41%; that for `CCN(C)c1ncnc2c1CCN(c1ccc(C)nn1)CC2` was -94.7%; that for `CCCc1n[nH]cc1C(=O)N1CCCC(c2nccn2CC2CC2)C1` (stereo not given) was 1.1%.
The same measure for `CCOCCN1CCO[C@H]2[C@H](OCc3ccccn3)CC[C@@H]21`: -113%; for `CCc1cc(CNC(=O)NCc2ccc(N3CCCCC3)cc2)on1`: 1.27%.
With `Cc1[nH]ccc1C(=O)N1CCC2(CC1)c1nc[nH]c1CCN2S(C)(=O)=O`, the cytotoxicity at 10 µM came to 6.63%.
The value for `COC(=O)c1ccoc1COC(=O)CCc1ccc(OC)c(OC)c1` was 5.27%; that for `CC(=O)Nc1cnc(Oc2ccccc2F)nc1` was -4.23%; that for `CCN1CC[C@@]2(C(=O)N3CCOCC3)CCN(C(=O)CC(C)C)CC[C@@H]12` was 3.56%.
The value for `Cn1ccc(C2CCCCN2C(=O)c2cccc(-n3cccn3)c2)n1` (stereo not given) was -0.874%; that for `c1ccc(OCCN2CCN(c3ncnc4[nH]ccc34)CC2)cc1` was 8.64%; that for `CC(Nc1nc2c(cnn2C)c(=O)[nH]1)c1ccc(F)cc1` (stereo not given) was 16.6%.
In the case of `Cc1n[nH]c(C)c1C1CCCN1C(=O)c1cc(Br)c[nH]1` (stereo not given), the cytotoxicity at 10 µM is -4.08%.
As for `O=C1O[C@@H]2CN(S(=O)(=O)N3CCCC3)C[C@@H]2N1CCc1cccc(Cl)c1`, the cytotoxicity at 10 µM is -2.9%.
For the compound `O[C@@H]1Cc2ccccc2[C@@H]1Nc1ncccc1F`, the cytotoxicity at 10 µM is 13.3%.
The value for `O=C(C1CCCC1)N1CCOC(c2nc(-c3ncccn3)no2)C1` (stereo not given) was -2.3%; that for `Cc1cc(C(N)=O)ccc1NC(=O)c1nc(N2CCCCC2)ncc1Cl` was -13.9%.
The same measure for `CC(C)n1cnnc1C1CCCN(S(=O)(=O)CCCF)C1` (stereo not given): 7.39%; for `O=C(NCCCn1cncn1)c1ccc(-c2ccccc2)[nH]c1=O`: -4.86%; for `CCOCCCNC(=O)CCSCc1csc(C)n1`: -3.57%.
The value for `CCc1cccc(N2CCC(NC(=O)C3CCOCC3)CC2)c1` was -8.93%; that for `CNc1nc(C(=O)N2C[C@@H]3CC[C@H]2CN(S(C)(=O)=O)C3)cs1` was 0.977%; that for `Cc1cccc(N2CC3(CCN(Cc4nccn4C)C3)CC2=O)c1` (stereo not given) was -78.6%.
Regarding `CN1CCCN(c2ccc(F)cc2CNC(=O)c2cccnc2)CC1`, the cytotoxicity at 10 µM is -2.52%.
The value for `O=C1NCCN1C1CCN(Cc2nc(-c3ccsc3)no2)CC1` was 44.8%.
The value for `COc1cccc(-c2n[nH]cc2C(=O)NC(C)CC(=O)O)c1` (stereo not given) was -8.91%; that for `CN(C)c1ncccc1CNC(=O)N1CCN(C)c2ccccc2C1` was 4.72%.
Consider `CC1(C)CN(S(=O)(=O)N2CCCC2)CC1c1ccccc1` (stereo not given), for which the cytotoxicity at 10 µM is -0.71%.
With `CCCS(=O)(=O)C(C)C(=O)Nc1ccc2oc(C3CC3)nc2c1` (stereo not given), the cytotoxicity at 10 µM is 5.3%.
The same measure for `O=C(C1CC1)N1CCCC1C1CCN(Cc2ccccc2)CC1` (stereo not given): -9.37%; for `O=C(CSc1ccc2c(c1)OCCO2)NS(=O)(=O)c1ccccc1Cl`: -4.46%.
The value for `N#Cc1ccc(F)cc1Cn1cnc(C2CCC2)cc1=O` was 15.4%; that for `COCCN(Cc1cnn(C)c1)Cc1ccc(C)o1` was -0.0972%.
Regarding `CC1=C[C@@H](CN2CCCC2)[C@H](C(C)C)C[C@H]1Cc1nnc(C)o1`, the cytotoxicity at 10 µM was 2.47%.
The value for `NC(=O)c1cccnc1N1CCN(c2ncnc3c2CCNC3)CC1` was -3.03%.
The same measure for `CCn1c(CN(C)C)nnc1C1CCN(Cc2ccccc2)CC1`: -11.6%; for `Cc1occc1C(=O)N1CCO[C@H]2[C@@H](Oc3ccccn3)CC[C@@H]21`: 2.37%.
The same measure for `Cc1cnc(C(=O)N2C[C@H]3CN(Cc4nccs4)C[C@H]3C2)cn1`: -147%; for `CNC(=O)CN1CC[C@H]2CN(C(=O)c3ccccc3C)C[C@H]2C1`: 0.793%.
`CC(=O)N1CCCc2ccc(S(=O)(=O)N3CCCCC3C)cc21` (stereo not given): the cytotoxicity at 10 µM is -15.1%.
`O=C(CCCc1nnc(-c2ccccc2)o1)N1CCN(CCO)CC1`: the cytotoxicity at 10 µM is -6.31%.
The value for `NC(=O)C(NC1CCN(CC2CCCCC2)CC1)c1ccccc1` (stereo not given) was -4.57%.
The value for `CN(C(=O)c1ccon1)[C@@H]1CCC[C@@H](Oc2ccccc2)[C@@H]1O` was -17.5%; that for `Cc1cnn(CCNCc2nc(Cc3ccccc3)no2)c1` was -7.7%; that for `COCCCN1CCCC12CCN(Cc1cccnc1OC)CC2` was 11.8%.
For `Cc1cccc(CN2C(=O)C[C@H]3[C@@H]2CCN3Cc2nccs2)n1`, the cytotoxicity at 10 µM was -2.92%.
As to `CC(=O)N1CCCC1c1csc(Nc2cnccn2)n1` (stereo not given), the cytotoxicity at 10 µM worked out at 2.09%.
The same measure for `CN1CCC(CNC(=O)Cc2ccc(N(C)C)cc2)CC1`: 6.8%; for `COC(=O)c1ccc(S(=O)(=O)NCC(O)c2sccc2C)cc1` (stereo not given): 2.16%.
Take `Cc1cccn2c(CNC(C)CCn3cccn3)cnc12` (stereo not given): the cytotoxicity at 10 µM came to 21.6%.
The value for `Cc1cccc(-c2noc(CN3CCC(N4CCNC4=O)CC3)n2)c1` was 5.34%; that for `CC(C)(C)c1noc(CN2CCCN(Cc3cccs3)CC2)n1` was -8.8%.
The value for `Cc1ccsc1[C@@H]1CCN(C(=O)CCc2n[nH]c(C)c2C)C[C@H]1O` was 7.04%; that for `COc1ccc(CCC(=O)Nc2ccc3ncn(C)c(=O)c3c2)cc1` was 6.44%.
Take `Cn1ccnc1CNC(=O)c1cncc(C2CCNCC2)n1`: the cytotoxicity at 10 µM is 1.81%.

For the origin of these results see ChEMBL document CHEMBL4513216, “Probing the Open Global Health Chemical Diversity Library for Multistage-Active Starting Points for Next-Generation Antimalarials” (ACS Infect Dis, 2020).
